Assay results taken from ChEMBL document CHEMBL1123988, “Studies on antifungal agents. 23. Novel substituted 3,5-diphenyl-3-(1H-imidazol-1-ylmethyl)- 2-alkylisoxazolidine derivatives” (1988).
In brackets after ≈: the same amount, converted by molar mass.

How the values were obtained:
Aspergillus fumigatus = experiment: In vitro antifungal activity against Aspergillus fumigatus ATCC 28212; assay type: functional
Method in brief: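 Agar-well MIC with Antibiotic Medium 3 + 2% agar containing compound at 70 to 0.2 µg/mL, using four- or six-point dilutions. Mold was grown about 1 week on Potato Flake Agar at 26 °C, swabbed into sterile water, counted by hemacytometer and adjusted to 1 × 10^4 cells/mL. MIC was the lowest dilution without visible growth.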

Candida albicans [1] = experiment: In vitro antifungal activity against Candida albicans ATCC 10259; assay type: functional
Method in brief: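 Yeast was cultured overnight on Potato Flake Agar at 26 °C, swabbed into sterile water, counted by hemacytometer and diluted to 1 × 10^4 cells/mL. Wells (24-well) contained Antibiotic Medium 3 + 2% agar with compound at 70 to 0.2 µg/mL, in four- or six-point series. Each well got 0.05 mL and was held at 26 °C until control growth was visible. MIC was the lowest concentration with no visible growth.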

Candida albicans [2] = experiment: In vitro antifungal activity against Candida stellatoidea ATCC 36232; assay type: functional
Method in brief: (§1)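 Solid agar MIC in 24-well plates. Compound was diluted 10-fold into Antibiotic Medium 3 + 2% agar at 70 to 0.2 µg/mL, using four- or six-point schemes, with a ketoconazole control. The organism was grown on Potato Flake Agar at 26 °C, counted by hemacytometer and diluted to 1 × 10^4 cells/mL. Wells received 0.05 mL and were incubated at 26 °C until control growth appeared. MIC was the lowest dilution with no visible growth.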

Epidermophyton floccosum = experiment: In vitro antifungal activity against Epidermophyton floccosum ATCC E-18397; assay type: functional; method in brief: as §1
Microsporum canis = experiment: In vitro antifungal activity against Microsporum canis ATCC 44459; assay type: functional; method in brief: as §1
Microsporum audouinii = experiment: In vitro antifungal activity against Microsporum audouinii ATCC 9079; assay type: functional; method in brief: as §1
Trichophyton benhamiae = experiment: (§2) In vitro antifungal activity against Trichophyton mentagrophytes ATCC 9533; assay type: functional, Arthroderma benhamiae; method in brief: as §1
Trichophyton rubrum = experiment: In vitro antifungal activity against Trichophyton rubrum ATCC 18762; assay type: functional
Method in brief: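 Dermatophyte was grown about 2 weeks on Potato Flake Agar at 26 °C, washed off the plate with sterile water and diluted to 1 × 10^4 cells/mL by hemacytometer count. Agar wells (Antibiotic Medium 3 + 2% agar, compound 70 to 0.2 µg/mL, four- or six-point) were inoculated with 0.05 mL and incubated at 26 °C until controls grew. MIC was the lowest dilution showing no visible growth.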

[3] = system: Trichophyton schoenleinii; experiment: In vitro antifungal activity against Trichophyton schoenleinii ATCC 22775; assay type: functional; method in brief: as §1
Trichophyton tonsurans [4] = experiment: (§3) In vitro antifungal activity against Trichophyton tonsurans ATCC 9085; assay type: functional; method in brief: as §1
[5] = as §2; assay type: functional, Arthroderma benhamiae; details: Trichophyton benhamiae; method in brief: as §1
Trichophyton tonsurans [6] = experiment: as §3; assay type: functional; remark: listed apart in the source
Method in brief: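 Solid agar MIC in 24-well plates. Compound was diluted 10-fold into Antibiotic Medium 3 + 2% agar, using either a […] or a 70/20/7/2/0.7/0.2 µg/mL scheme. Cells counted by hemacytometer were diluted to 1 × 10^4 cells/mL, and 0.05 mL was inoculated. Plates were incubated at 26 °C until compound-free controls grew. MIC is the lowest dilution with no visible growth.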

Candida albicans [7] = experiment: Antifungal activity in rat vaginal candidasis, 2 day postinfection with Candida. albicans SOB FM-391; assay type: functional
Method in brief: (§4)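 Ovariectomized female Sprague–Dawley rats (170–230 g), eight per group, kept in pseudoestrus with weekly sc estradiol valerate (0.5 mg). Intravaginal challenge on day 4 with 1 × 10^7 organisms in 0.1 mL RPMI+. Oral dosing at 20 mg/kg in 1% (carboxymethyl)cellulose, twice daily for 7 days from 24 h post-infection. Vaginal swabs in PBS were serially diluted and plated on SDA for 48 h at 24–26 °C. Read-out is log10 organisms/mL lavage fluid.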

Candida albicans [8] = experiment: Antifungal activity in rat vaginal candidasis, 3 day postinfection with Candida. albicans SOB FM-391; assay type: functional; method in brief: as §4
Candida albicans [9] = experiment: Antifungal activity in rat vaginal candidasis, 4 day postinfection with Candida. albicans SOB FM-391; assay type: functional; method in brief: as §4
Candida albicans [10] = experiment: Antifungal activity in rat vaginal candidasis, 7 day postinfection with Candida. albicans SOB FM-391; assay type: functional; method in brief: as §4
Candida albicans [11] = experiment: Antifungal activity in rat vaginal candidasis, 8 day postinfection with Candida. albicans SOB FM-391; assay type: functional; method in brief: as §4
Candida albicans [12] = experiment: Antifungal activity in rat vaginal candidasis, 1 day postinfection with Candida. albicans SOB FM-391; assay type: functional; method in brief: as §4
Trichophyton tonsurans [13] = experiment: In vitro antifungal activity against Trichophyton tonsurans ATCC 9085
[14] = system: Trichophyton schoenleinii; experiment: In vitro antifungal activity against Trichophyton schoenleinii ATCC 22775

SMILES | MIC (Aspergillus fumigatus) [µg/mL] | MIC (Candida albicans [1]) [µg/mL] | MIC (Candida albicans [2]) [µg/mL] | MIC (Epidermophyton floccosum) [µg/mL] | MIC (Microsporum canis) [µg/mL] | MIC (Microsporum audouinii) [µg/mL] | MIC (Trichophyton benhamiae) [µg/mL] | MIC (Trichophyton rubrum) [µg/mL] | MIC [3] [µg/mL] | MIC (Trichophyton tonsurans [4]) [µg/mL] | MIC [5] [µg/mL] | MIC (Trichophyton tonsurans [6]) [µg/mL] | Log (Candida albicans [7]) | Log (Candida albicans [8]) | Log (Candida albicans [9]) | Log (Candida albicans [10]) | Log (Candida albicans [11]) | Log (Candida albicans [12]) | MIC (Trichophyton tonsurans [13]) [µg/mL] | MIC [14] [µg/mL]
Cc1ccc([C@@H]2C[C@@](Cn3ccnc3)(c3ccc(Cl)cc3)N(C)O2)cc1 | 70 (≈ 190 µM) | 7 (≈ 19 µM) | 0.7 (≈ 1.9 µM) | 0.7 (≈ 1.9 µM) | 7 (≈ 19 µM) | 7 (≈ 19 µM) | 0.7 (≈ 1.9 µM) | 2 (≈ 5.44 µM) | 2 (≈ 5.44 µM) | 0.7 (≈ 1.9 µM) |  |  |  |  |  |  |  |  |  | 
Cc1ccc([C@H]2C[C@@](Cn3ccnc3)(c3ccc(Cl)cc3)N(C)O2)cc1 | 70 (≈ 190 µM) | 20 (≈ 54.4 µM) | 0.7 (≈ 1.9 µM) | 2 (≈ 5.44 µM) | 7 (≈ 19 µM) | 20 (≈ 54.4 µM) |  | 2 (≈ 5.44 µM) | 2 (≈ 5.44 µM) |  | 2 (≈ 5.44 µM) | 2 (≈ 5.44 µM) |  |  |  |  |  |  |  | 
CC(=O)N1CCN(c2ccc(OCC3COC(Cn4ccnc4)(c4ccc(Cl)cc4Cl)O3)cc2)CC1 (stereo not drawn) [KETOCONAZOLE] | 7 (≈ 13.2 µM) | 20 (≈ 37.6 µM) | 20 (≈ 37.6 µM) | < 0.2 | 2 (≈ 3.76 µM) | 7 (≈ 13.2 µM) | 2 (≈ 3.76 µM) | 0.7 (≈ 1.32 µM) | 0.7 (≈ 1.32 µM) |  |  | < 0.2 | 1.5 | 0.3 | 0 | 0 | 0 | 5 |  | 
COc1ccc([C@@H]2C[C@@](Cn3ccnc3)(c3ccc(OC)cc3)N(C)O2)cc1 | > 70 | 70 (≈ 184 µM) | 20 (≈ 52.7 µM) | 7 (≈ 18.4 µM) | 20 (≈ 52.7 µM) | 70 (≈ 184 µM) | 20 (≈ 52.7 µM) | 20 (≈ 52.7 µM) | 70 (≈ 184 µM) | 20 (≈ 52.7 µM) |  |  |  |  |  |  |  |  |  | 
CN1O[C@H](c2ccc(Cl)cc2)C[C@@]1(Cn1ccnc1)c1ccc(Cl)cc1 | 7 (≈ 18 µM) | 7 (≈ 18 µM) | 2 (≈ 5.15 µM) | < 0.2 | 2 (≈ 5.15 µM) | 2 (≈ 5.15 µM) | < 0.2 | 0.7 (≈ 1.8 µM) | 0.7 (≈ 1.8 µM) | < 0.2 |  |  | 4 | 3.6 | 3.4 | 3.3 | 1.8 | 4.7 |  | 
CN1O[C@H](c2ccccc2Cl)C[C@@]1(Cn1ccnc1)c1ccc(Cl)cc1 | 7 (≈ 18 µM) | 7 (≈ 18 µM) | 0.7 (≈ 1.8 µM) | < 0.2 | 2 (≈ 5.15 µM) | 2 (≈ 5.15 µM) | < 0.2 | 0.7 (≈ 1.8 µM) | 0.7 (≈ 1.8 µM) | < 0.2 |  |  |  |  |  |  |  |  |  | 
CN1O[C@H](c2ccccc2)C[C@@]1(Cn1ccnc1)c1ccccc1 | 70 (≈ 219 µM) | 70 (≈ 219 µM) | 7 (≈ 21.9 µM) | 7 (≈ 21.9 µM) | 7 (≈ 21.9 µM) | 20 (≈ 62.6 µM) | 0.7 (≈ 2.19 µM) | 2 (≈ 6.26 µM) | 7 (≈ 21.9 µM) | 0.7 (≈ 2.19 µM) |  |  |  |  |  |  |  |  |  | 
CN1O[C@H](c2c(Cl)cccc2Cl)C[C@@]1(Cn1ccnc1)c1ccc(Cl)cc1 | 2 (≈ 4.73 µM) | 7 (≈ 16.6 µM) | 7 (≈ 16.6 µM) | 0.7 (≈ 1.66 µM) | 2 (≈ 4.73 µM) | 20 (≈ 47.3 µM) | 7 (≈ 16.6 µM) | 0.7 (≈ 1.66 µM) | 7 (≈ 16.6 µM) | 0.7 (≈ 1.66 µM) |  |  |  |  |  |  |  |  |  | 
CN1O[C@H](c2ccccc2)C[C@@]1(Cn1ccnc1)c1ccc(Cl)cc1 | 70 (≈ 198 µM) | 20 (≈ 56.5 µM) | 7 (≈ 19.8 µM) | 0.7 (≈ 1.98 µM) | 2 (≈ 5.65 µM) | 7 (≈ 19.8 µM) | < 0.2 | 0.7 (≈ 1.98 µM) |  |  |  |  |  |  |  |  |  |  | 0.7 (≈ 1.98 µM) | 2 (≈ 5.65 µM)
CN1O[C@H](c2ccccc2)C[C@@]1(Cn1ccnc1)c1ccc(F)cc1 | 20 (≈ 59.3 µM) | 70 (≈ 207 µM) |  |  |  |  |  | 2 (≈ 5.93 µM) |  |  |  |  |  |  |  |  |  |  |  | 
CN1O[C@@H](c2c(Cl)cccc2Cl)C[C@@]1(Cn1ccnc1)c1ccc(Cl)cc1 | 7 (≈ 16.6 µM) | 7 (≈ 16.6 µM) | 7 (≈ 16.6 µM) | 0.7 (≈ 1.66 µM) | 2 (≈ 4.73 µM) | 20 (≈ 47.3 µM) | 7 (≈ 16.6 µM) | 0.7 (≈ 1.66 µM) | 7 (≈ 16.6 µM) | 0.7 (≈ 1.66 µM) |  |  |  |  |  |  |  |  |  | 
Fc1ccc([C@]2(Cn3ccnc3)C[C@@H](c3ccccc3)ON2Cc2ccccc2)cc1 | > 70 | 20 (≈ 48.4 µM) |  |  |  |  |  | 0.7 (≈ 1.69 µM) |  |  |  |  |  |  |  |  |  |  |  | 
